According to publication PMC8842743 (Journal of Alzheimer's Disease Reports, 2022):

Assay: Dog plasma protein binding
Type: in vitro ADME
Conditions: equilibrium dialysis of dog plasma
In short: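 Fraction unbound was determined in vitro by equilibrium dialysis of mouse brain homogenate or dog plasma. Unbound concentrations were derived by multiplying the total measured concentrations by this fraction unbound.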

- dog plasma free fraction: 0.009
SMILES: COc1cnc(C(=O)Nc2ccc(F)c([C@]34CN(c5ncc(F)cn5)C[C@H]3CSC(N)=N4)c2)cn1 [LY3202626]
